The target in data set [1] is T1, Protein-glutamine gamma-glutamyltransferase (Homo sapiens) (UniProt P21980).
T1 sequence (whole entry): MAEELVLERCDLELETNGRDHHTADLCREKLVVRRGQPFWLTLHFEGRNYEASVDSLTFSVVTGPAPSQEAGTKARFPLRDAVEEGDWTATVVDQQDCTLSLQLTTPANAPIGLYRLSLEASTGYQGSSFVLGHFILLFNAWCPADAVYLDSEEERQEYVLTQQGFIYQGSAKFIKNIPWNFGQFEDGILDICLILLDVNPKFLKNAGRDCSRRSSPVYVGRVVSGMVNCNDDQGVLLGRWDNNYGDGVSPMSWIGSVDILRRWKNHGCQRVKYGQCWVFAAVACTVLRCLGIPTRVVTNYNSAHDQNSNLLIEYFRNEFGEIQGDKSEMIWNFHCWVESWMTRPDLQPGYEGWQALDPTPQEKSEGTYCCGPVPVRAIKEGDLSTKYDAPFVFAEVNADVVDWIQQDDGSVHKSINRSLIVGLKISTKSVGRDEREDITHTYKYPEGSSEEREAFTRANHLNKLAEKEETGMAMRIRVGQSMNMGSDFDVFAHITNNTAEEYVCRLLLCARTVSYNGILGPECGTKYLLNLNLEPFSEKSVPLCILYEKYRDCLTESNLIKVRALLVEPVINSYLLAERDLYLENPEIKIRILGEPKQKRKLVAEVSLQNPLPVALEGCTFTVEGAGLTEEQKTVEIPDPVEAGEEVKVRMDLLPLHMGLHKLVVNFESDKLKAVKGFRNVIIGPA
Kind of data set: Irreversible inhibition of human recombinant tissue transglutaminase expressed in Escherichia coli using Cbz-Glu-(gamma-p-nitrophenylester)Gly (AL5) as substrate assessed as substrate hydrolysis by measuring Kinact/Ki ratio by linear regression analysis. In outline:
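For TG2/AL5 under Kitz–Wilson conditions (100 μM AL5, pH 6.9 MOPS, 25 °C, 405 nm), kinact/KI was taken from simple linear regression of kobs against corrected inhibitor concentration at the lowest inhibitor concentrations.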

For data set [2], the target named is T1, Protein-glutamine gamma-glutamyltransferase (Homo sapiens). Nature of the data set: Irreversible inhibition of human recombinant tissue transglutaminase expressed in Escherichia coli using Cbz-Glu-(gamma-p-nitrophenylester)Gly (AL5) as substrate assessed as substrate hydrolysis by measuring Kinact/Ki ratio incubated for 20 mins by colorimetric analysis.
Data set [3] shares this target. Nature of the data set: Inhibition of human recombinant tissue transglutaminase expressed in Escherichia coli using Cbz-Glu-(gamma-p-nitrophenylester)Gly (AL5) as substrate assessed as substrate hydrolysis by measuring Kinact incubated for 20 mins by colorimetric analysis.
In data set [4] the target is T2, Protein-glutamine gamma-glutamyltransferase (Homo sapiens, UniProt P21980).
T2 sequence (P21980 whole entry): T1 sequence (whole entry)
Kind of data set: Irreversible inhibition of human recombinant tissue transglutaminase expressed in Escherichia coli using Cbz-Glu-(gamma-p-nitrophenylester)Gly (AL5) as substrate assessed as substrate hydrolysis by measuring KI incubated for 20 mins by colorimetric analysis.

Data set [5] deals with T3, Coagulation factor XIII A chain (Homo sapiens) (UniProt P00488).
T3 sequence (whole entry): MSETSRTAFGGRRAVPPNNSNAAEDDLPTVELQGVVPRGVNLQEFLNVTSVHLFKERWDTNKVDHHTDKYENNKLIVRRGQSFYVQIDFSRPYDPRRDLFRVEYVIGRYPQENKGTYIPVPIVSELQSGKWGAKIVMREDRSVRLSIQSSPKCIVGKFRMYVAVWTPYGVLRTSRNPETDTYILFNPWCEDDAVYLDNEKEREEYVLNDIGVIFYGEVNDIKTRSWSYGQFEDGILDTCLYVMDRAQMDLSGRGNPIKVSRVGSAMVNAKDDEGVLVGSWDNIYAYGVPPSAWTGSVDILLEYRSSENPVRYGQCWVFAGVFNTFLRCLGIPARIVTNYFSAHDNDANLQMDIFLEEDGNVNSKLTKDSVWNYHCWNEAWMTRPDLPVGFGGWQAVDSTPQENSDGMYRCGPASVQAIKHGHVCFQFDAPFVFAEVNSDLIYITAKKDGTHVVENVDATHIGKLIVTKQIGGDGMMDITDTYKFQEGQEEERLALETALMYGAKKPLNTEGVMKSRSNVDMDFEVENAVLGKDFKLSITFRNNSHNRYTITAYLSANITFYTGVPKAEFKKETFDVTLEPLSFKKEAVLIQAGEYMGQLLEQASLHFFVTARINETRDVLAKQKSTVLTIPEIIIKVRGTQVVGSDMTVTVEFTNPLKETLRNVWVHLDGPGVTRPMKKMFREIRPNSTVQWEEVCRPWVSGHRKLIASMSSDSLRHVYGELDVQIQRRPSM
Kind of data set: Reversible inhibition of human factor XIIIa using peptidic FRET-quenched probe A101 as substrate by fluorescence based assay relative to control. As to conditions: concentration not given here.

Data set [6] concerns the target T4, Protein-glutamine gamma-glutamyltransferase K (Homo sapiens) (UniProt P22735).
T4 sequence (whole entry): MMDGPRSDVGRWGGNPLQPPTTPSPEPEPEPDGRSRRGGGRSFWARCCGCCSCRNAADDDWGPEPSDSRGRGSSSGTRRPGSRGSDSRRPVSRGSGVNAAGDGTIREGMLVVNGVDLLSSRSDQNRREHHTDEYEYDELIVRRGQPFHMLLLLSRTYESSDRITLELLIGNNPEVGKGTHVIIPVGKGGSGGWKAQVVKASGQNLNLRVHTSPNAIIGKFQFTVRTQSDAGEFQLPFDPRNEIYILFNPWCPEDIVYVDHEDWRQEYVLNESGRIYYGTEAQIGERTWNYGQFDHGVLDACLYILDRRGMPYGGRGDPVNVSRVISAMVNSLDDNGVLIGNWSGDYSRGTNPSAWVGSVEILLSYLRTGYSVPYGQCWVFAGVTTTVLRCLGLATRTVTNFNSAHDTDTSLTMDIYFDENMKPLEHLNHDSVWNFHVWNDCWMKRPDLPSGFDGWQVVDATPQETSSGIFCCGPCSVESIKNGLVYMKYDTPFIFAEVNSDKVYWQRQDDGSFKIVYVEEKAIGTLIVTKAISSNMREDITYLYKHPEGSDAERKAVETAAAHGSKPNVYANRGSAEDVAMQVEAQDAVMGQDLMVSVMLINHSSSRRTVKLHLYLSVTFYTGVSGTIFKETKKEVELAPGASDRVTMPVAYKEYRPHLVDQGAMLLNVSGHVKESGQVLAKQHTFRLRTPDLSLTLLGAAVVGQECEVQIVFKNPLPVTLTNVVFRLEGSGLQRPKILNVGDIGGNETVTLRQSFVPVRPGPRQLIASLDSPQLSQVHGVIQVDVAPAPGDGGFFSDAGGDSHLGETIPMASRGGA
Kind of data set: Irreversible inhibition of human TG1 using Cbz-Glu-(gamma-p-nitrophenylester)Gly (AL5) as substrate assessed as substrate hydrolysis by measuring observed binding constant incubated for 100 mins by colorimetric assay.

Data set [7] in a line: Metabolic stability in pooled cryopreserved human hepatocytes assessed as half-life at 1 uM measured upto 120 mins by LC-MS/MS analysis. Format: ADME, cell-based, Hepatocyte. In outline:
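Samples were taken at 0, 5, 15, 30, 60 and 120 min, acetonitrile-quenched with internal standard, and analysed by LC-MS/MS. Half-life came from exponential decay of the parent/IS ratio relative to T = 0.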

Data set [8] in a line: Ratio of Kinact/Ki for inhibition of human tissue transglutaminase assessed as substrate hydrolysis to corrected second order rate constant (K2 corrected) for GSH reactivity in aqueous buffer assessed as GSH adduct formation. It is filed as physicochemical.
Data set [9] addresses T1, Protein-glutamine gamma-glutamyltransferase (Homo sapiens). Kind of data set: Irreversible inhibition of human TG2 using Cbz-Glu-(gamma-p-nitrophenylester)Gly (AL5) as substrate assessed as substrate hydrolysis by measuring observed binding constant incubated for 20 mins by colorimetric assay.
The nature of data set [10]: GSH reactivity in aqueous buffer assessed as GSH adduct formation by measuring corrected intrinsic second order rate constant (K2 corrected) by HPLC analysis. It is filed as physicochemical. The gist of the method: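 GSH stock diluted to final 15 mM in aqueous buffer (pH 8.0 used, 7.4 too slow), reaction started with inhibitor at final 0.5 mM, 2% v/v DMSO. Incubated at 22 °C and aliquots taken over at least 5–6 half-lives. HPLC with UV 214/254 nm tracked adduct growth and inhibitor loss, fitted mono-exponentially to give pseudo-first-order kobs. kobs was divided by [thiol] and then by the thiolate fraction (pKa 8.7) to give kcorr2. Run in duplicate.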

Data set [11] can be described thus: Metabolic stability in human whole blood assessed as half-life at 1 to 5 uM measured upto 120 mins by LC-MS/MS analysis. Format: ADME, tissue-based. As to conditions: dose 1-5 µM. In outline:
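Pooled human whole blood (K3-EDTA) was spiked to 1 or 5 μM compound. Aliquots taken at 0, 15, 30, 60 and 120 min were quenched in acetonitrile with 0.1% formic acid and internal standard, then analysed by LC-MS/MS. Percent parent remaining is the peak-area ratio versus T = 0; half-life comes from an exponential decay fit.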

Data set [12] has as its target T2, Protein-glutamine gamma-glutamyltransferase. Nature of the data set: Reversible inhibition of human recombinant tissue transglutaminase expressed in Escherichia coli using Cbz-Glu-(gamma-p-nitrophenylester)Gly (AL5) as substrate assessed as substrate hydrolysis by measuring Ki incubated for 20 mins by colorimetric analysis. In outline: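 For TG2 reversible inhibition, the same AL5 colorimetric assay (MOPS pH 6.9, 7.5 mM CaCl2, 0.25 μM TG2, 405 nm) was run at 100 and 50 μM AL5. Initial rates were taken over the first 10% conversion of the uninhibited control, and 1/v0 was plotted against [I] in a Dixon plot; Ki came from the intersection of the lines.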

Turning to `O=C(CN=C=S)N1CCN(C(=O)C23CC4CC(CC(C4)C2)C3)CC1`, the values for the Ratio in [1] and in [2] were 17.7 10^3/M/min and 26.3 10^3/M/min, respectively. Further, in data set [3], the Kinact was 0.23 min⁻¹. In data set [4], the Ki is 8.83 µM.
In the same order, the values of `C=C(F)C(=O)NCC(=O)N1CCN(C(=O)C23CC4CC(CC(C4)C2)C3)CC1` are 28.5 10^3/M/min, 30.4 10^3/M/min, 1.17 min⁻¹ and 38.4 µM.
The term inhibition denotes the percentage by which the read-out fell short of the control. Low readings indicate little suppression, high ones strong suppression. What is called half-life is the time in which the quantity being followed falls by half. As for `C=C(Cl)C(=O)NCC(=O)N1CCN(C(=O)C23CC4CC(CC(C4)C2)C3)CC1`, in data set [5], the inhibition amounted to 76%. The values for the K in data set [6], in [9] and in [10] were 0.022 min⁻¹, 0.509 min⁻¹ and 59.387 10^-3/M/min, respectively. For the same compound, the values for the Ratio in data set [1], in data set [8] and in data set [2] were 3140 10^3/M/min, 0.053 and 3130 10^3/M/min, respectively. Moreover, the half-life at 1 µM in [7] was found to be 1.53 h. Besides, the Kinact in data set [3] worked out at 7.28 min⁻¹. In addition, the Ki in [4] amounted to 2.32 µM. Besides, in [11], the half-life at up to 5 µM worked out at 0.533 h.
`C#CC(=O)NCC(=O)N1CCN(C(=O)C23CC4CC(CC(C4)C2)C3)CC1`: the Ratio in [1] is 87.7 10^3/M/min; in data set [2], 97.5 10^3/M/min. Moreover, in data set [3], the Kinact worked out at 6.83 min⁻¹. Further, the Ki in data set [4] worked out at 70.1 µM.
In the case of `C=C(Br)C(=O)NCC(=O)N1CCN(C(=O)C23CC4CC(CC(C4)C2)C3)CC1`, the K in data set [6] came to 0.018 min⁻¹; in [9], 0.497 min⁻¹. Besides, the Ratio in data set [1] was 2320 10^3/M/min; in data set [2] it was 2410 10^3/M/min. Also, the Kinact in data set [3] worked out at 4.69 min⁻¹. Further, in [4], the Ki was determined as 1.95 µM.
For `[N-]=[N+]=CC(=O)NCC(=O)N1CCN(C(=O)C23CC4CC(CC(C4)C2)C3)CC1`, the Ratio is 95 10^3/M/min in data set [1] and 107 10^3/M/min in data set [2]. For the same compound, the Kinact in data set [3] was 2.82 min⁻¹. Moreover, the Ki in data set [4] is 26.3 µM.
In the same order, the values of `O=C(NCC(=O)N1CCN(C(=O)C23CC4CC(CC(C4)C2)C3)CC1)C(F)Cl` (configuration not stated) are 16 10^3/M/min, 17.8 10^3/M/min, 1.57 min⁻¹ and 88.5 µM.
Consider `C/C=C/C(=O)NCC(=O)N1CCN(C(=O)C23CC4CC(CC(C4)C2)C3)CC1`, for which the Ratio is 6.7 10^3/M/min in data set [1] and 8.3 10^3/M/min in [2]. The Ki in [4] was 61.8 µM.
Regarding `C=C(C(=O)NCC(=O)N1CCN(C(=O)C23CC4CC(CC(C4)C2)C3)CC1)C(F)(F)F`, the Ratio in data set [1] is 209 10^3/M/min; in data set [2], 171 10^3/M/min. For the same compound, the Kinact in data set [3] came out at 5.22 min⁻¹. The Ki in [4] worked out at 30.6 µM.
As to `C[S+]([O-])CCCCN=C=S` (configuration not stated) [SULFORAPHANE], in data set [3], the Kinact is 0.27 min⁻¹. Also, the Ki in data set [4] amounted to 366 µM.
For `CC(=O)C(=O)NCC(=O)N1CCN(C(=O)C23CC4CC(CC(C4)C2)C3)CC1`, in data set [12], the Ki was determined as 154 µM.

(Values after ChEMBL document CHEMBL5230175, “The war on hTG2: warhead optimization in small molecule human tissue transglutaminase inhibitors” (RSC Med Chem, 2023).)
